# Wee1 stabilizer: inhibitors of human Wee1 degradation; HeLa Luc-Wee1K328M stability, luciferase luminescence; 100% = proteasome inhibitor MG132 effect; P30291; 220,000 compounds, 1.2% hits; reporter increase, % at 5 µM;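 active = activation above the mean of all tested compounds plus 3 SD, set per screening run, cut at about 8.8% in these data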;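 also: cells exposed to compound for 20 h before luminescence read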
# Target sequence (P30291 whole entry K328M): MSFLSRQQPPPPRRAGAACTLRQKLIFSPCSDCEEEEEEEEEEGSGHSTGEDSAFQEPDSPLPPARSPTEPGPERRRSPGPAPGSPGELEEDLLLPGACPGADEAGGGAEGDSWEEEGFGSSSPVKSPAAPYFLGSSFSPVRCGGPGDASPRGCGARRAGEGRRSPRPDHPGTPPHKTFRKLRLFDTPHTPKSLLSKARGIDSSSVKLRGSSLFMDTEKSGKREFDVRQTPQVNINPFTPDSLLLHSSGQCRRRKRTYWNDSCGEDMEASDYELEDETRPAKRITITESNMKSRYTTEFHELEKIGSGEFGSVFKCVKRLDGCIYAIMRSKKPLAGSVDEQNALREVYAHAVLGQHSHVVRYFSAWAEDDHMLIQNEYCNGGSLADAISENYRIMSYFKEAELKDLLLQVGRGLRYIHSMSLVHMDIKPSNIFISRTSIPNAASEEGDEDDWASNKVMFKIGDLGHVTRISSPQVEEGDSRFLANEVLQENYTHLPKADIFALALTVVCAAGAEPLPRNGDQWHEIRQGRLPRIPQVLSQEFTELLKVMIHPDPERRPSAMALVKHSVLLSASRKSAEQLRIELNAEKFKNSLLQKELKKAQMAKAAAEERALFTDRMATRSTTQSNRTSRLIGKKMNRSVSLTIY
# Insulin prom up: MIN6 insulin promoter up-regulation; 190,000 compounds, 0.3% hits; AID 1625; MIN6 insulin promoter-GFP reporter, high-content imaging; active compounds read high; z-score at 5 µM;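 active = z-score above 3 at 5 µM with at least 500 cells counted in the well; inconclusive = wells under 500 cells, flagged as cytotoxic or low count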
# b-catenin transl: modulators of beta-catenin nuclear translocation; HeLa beta-catenin nuclear translocation, immunofluorescence imaging; nuclear translocation activity, % at 5 µM; 190,000 compounds, 0.3% hits; AID 1665;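 active = nuclear translocation activity above 50% at 5 µM, with a well cell count of 50 or more; inconclusive = wells under 50 cells across six images, flagged as toxic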;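 also: per-cell ratio of nuclear to cytoplasmic median beta-catenin stain intensity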
#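 Test system: human HeLa cell line; Doses: 5 µM primary, 0.02–20 µM confirmation; Incubation: 24 h compound exposure, 37°C; Detection: beta-catenin immunofluorescence imaging with DAPI; Read-out: beta-catenin nuclear/cytoplasmic ratio, % activation.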
# Autophagy HCS: alters autophagy in cells; MEF GFP-LC3 puncta imaging; test concentration mostly 10 µM; calls only at 10 µM (by protocol); 190,000 compounds, 0.98% hits;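 active = percentage of spot-positive cells more than 3 SD above its plate mean, without a fluorescence outlier flag or 80% toxicity; inconclusive = no clear call, values can overlap the other calls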
# MT stabilize HCS: microtubule stabilization, imaging screen | AID 2205 | % tubulin-high responders, % at 10 µM | 200,000 compounds, 0.83% hits | HeLa tubulin immunostaining HCS, 24 h; share of cells brighter than vehicle mean+2SD;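 active = plate Z-score above 3 for both tubulin-high and condensed-nucleus cell shares, with cell loss under 80%, at 10 µM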;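 also: anti alpha tubulin signal scored within the nucleus-defined area of each cell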
# Hits are given with their value; n = inactive; u = inconclusive; x = no result given; + = active, no number. Rows were chosen to be rich in hits. Some 2.9% of all compounds tested hit in one or more screens of this group.
SMILES,Wee1 stabilizer,Insulin prom up,b-catenin transl,Autophagy HCS,MT stabilize HCS
COc1ccccc1-c1cc(C(=O)N2CCCc3ccccc32)no1,9.8,n,x,n,n
CC1(C(=O)NCCCN2CCOCC2)Oc2cccnc2NC1=O (stereo not given),n,n,n,n,n
O=C(N/N=C/c1ccc([N+](=O)[O-])o1)c1cc(-c2ccc(-c3ccccc3)cc2)nc2ccccc12,n,n,n,n,12.4
CCOc1cc(/C=N\Nc2ccc([N+](=O)[O-])cc2)ccc1OCC(=O)Nc1ccc(C)c(C)c1,n,x,x,+,n
COc1ccc(C(=O)/C=C/Nc2ccc([N+](=O)[O-])cc2C)c(OC)c1,n,n,n,+,n
CC(=O)C1=C(C)NC(SCC(=O)c2ccc(Cl)cc2)=C(C#N)C1c1ccco1 (stereo not given),n,n,n,+,n
COC(=O)c1ccccc1NC(=O)Nc1cnccn1,n,x,x,n,n
Cc1ccc(O)c(C(=O)/C=C/c2ccc3c(c2)OCCCO3)c1,9.2,n,n,n,n
OCCNc1cc(Cl)ncn1,n,n,n,x,x
CCOC(=O)c1csc(N)c1-c1ccc([N+](=O)[O-])cc1,n,n,n,x,x
Cn1cc(/C=C2\SC(=O)N(c3ccc(O)cc3)C2=O)c2ccccc21,n,n,n,x,x
COc1ccc(C(=O)N(C)c2c(C)n(C)n(-c3ccccc3)c2=O)cc1OC,n,n,n,+,n
COc1ccc(-c2n[nH]c(C(F)(F)F)c2-c2cc3ccccc3o2)c(O)c1,n,n,94,n,30
N#CCc1c(C#N)c(N)nc(N2CCCC(CO)C2)c1C#N (stereo not given),n,n,n,+,n
O=C(CCC1CCCCC1)NNC(=O)NC12CC3CC(CC(C3)C1)C2,n,n,x,n,n
Cc1c(Cl)cccc1N=c1c([N+](=O)[O-])nn(-c2ccccc2)n1O,n,x,n,+,n
CS(=O)(=O)CC(=O)Nc1ccc2nc3n(c(=O)c2c1)CCCCC3,n,n,n,x,x
CCN(CC)S(=O)(=O)c1cccc(C(=O)N/N=C2\CC(=O)CC(C)(C)C2)c1,9.5,n,n,n,n
CN1C=CC2=C(C#N)C(N)C(C#N)(C#N)[C@H](c3ccccc3)[C@H]2C1 (stereo not given in full),n,x,n,u,n
CCOCCCNC(=O)C(NC(=O)Cc1cccs1)c1ccc(Cl)cc1 (stereo not given),n,n,n,n,n
COC(=O)c1cc(NS(=O)(=O)c2ccc(NC(C)=O)cc2)ccc1Cl,n,n,n,x,x
CCc1nnc(NC(=O)CSc2nccn2-c2cccc(C)c2C)s1,n,n,n,n,19
CCCCCCC(=O)N/N=C1\CCCc2ccccc21,n,n,n,n,n
COc1ccccc1N1CCN(C(=O)c2ccc(Cl)c(S(=O)(=O)NCc3ccco3)c2)CC1,n,n,129.3,+,50.2
CCC(C)NC(=O)CC(NS(=O)(=O)c1ccc(NC(C)=O)cc1)C(C)C (stereo not given),9.8,n,n,n,n
SMILES,Wee1 stabilizer,Insulin prom up,b-catenin transl,Autophagy HCS,MT stabilize HCS
Cc1c(C(=O)OCC(C)C)[nH]c2c1C(=O)CC(c1ccco1)C2 (stereo not given),n,x,183,x,n
COc1ccc2c(c1)C(=NN)c1cc(OC)ccc1-2,n,n,n,n,n
CCOc1ccc(C(=O)N/N=C(/C)C2C(=O)c3ccccc3C2=O)cc1,n,n,n,n,n
Cc1ccc(C(=O)COC(=O)c2cccc(NC(=O)c3ccc([N+](=O)[O-])cc3[N+](=O)[O-])c2)cc1,n,x,x,n,34
CCCCn1cnc2c(oc3nc4c(cc32)CCCC4)c1=O,n,n,n,x,x
O=C(COC(=O)C1CSC2(c3ccc(F)cc3)CCC(=O)N12)NC(=O)NC1CCCC1 (stereo not given),n,n,n,n,n
COc1ccc(/C(N)=N/OC(=O)COc2ccccc2Cl)cc1,n,n,n,n,n
CCN(CC)S(=O)(=O)c1ccc(C(=O)NCC(c2ccc(OC)cc2)N2CCOCC2)cc1 (stereo not given),n,n,n,n,n
Cc1c(CN(C)C(=O)c2nn(C)cc2[N+](=O)[O-])cnn1C,n,n,n,n,n
CCOC(=O)C1=C(C)N=C2SCCC(=O)N2C1c1ccc(OC)cc1 (stereo not given),n,n,n,n,n
O=C(CSc1nnnn1Cc1ccccc1)Nc1ccccc1,9.3,n,n,x,x
CCOc1ccc(-n2c(C)nc3cc(C(=O)NCc4ccco4)ccc32)cc1,9.5,n,n,n,n
Cc1cc(C(=O)CN2C(=O)NC3(CCCCC3)C2=O)c(C)n1C,n,n,n,n,n
CC(=O)Nc1ccc(NC(=O)C(C)Oc2ccc(Cl)cc2Cl)cc1 (stereo not given),n,n,n,n,n
COc1ccc(Nc2nc3c(C)cccc3cc2C#N)c(OC)c1,n,n,n,+,n
O=C(O)c1cnc(-c2ccccc2)nc1C(F)(F)F,11,n,n,n,n
Cc1ccc(OCc2nc(-c3ccccn3)n[nH]2)cc1,9.1,n,n,n,n
Cn1c(SCC(=O)Nc2cccc(F)c2)nc2c([nH]c3ccccc32)c1=O,n,n,n,n,n
O=C(O)CCCn1cc(NC(=O)c2cc(F)c(F)cc2Cl)cn1,n,n,n,n,n
COc1ccc(NC(=O)c2cc3c(=O)n4ccccc4nc3n2C)cc1OC,n,n,n,n,n
Cn1c(-c2ccc3c(c2)OCO3)cnc1NCc1ccccc1,n,n,n,n,20.5
C=CCNC(=O)C1CCN(S(=O)(=O)c2ccc(Br)cc2)CC1,n,3.1,n,n,n
Cc1ccc(NC(=O)CCC(=O)NNC(=O)COc2ccccc2)cc1C,n,n,n,n,n
C/C(CC(=O)Nc1cccnc1)=N\NC(=O)C(=O)NC(C)C,n,n,n,x,x
O=C1CNC(=S)N1Cc1ccccc1,9.5,n,n,n,n
SMILES,Wee1 stabilizer,Insulin prom up,b-catenin transl,Autophagy HCS,MT stabilize HCS
Cc1cccc(NC(=O)C(=O)NCC2CCCO2)c1 (stereo not given),8.8,n,n,n,n
CCCC(C)NC(=O)c1sc2nc3n(c(=O)c2c1C)CCC3 (stereo not given),n,n,n,n,n
CCN(CC)CCCC(C)Nc1c2ccc(Cl)cc2nc2ccc(OC)cc12 (stereo not given),n,12,n,x,x
COC(=O)C1=C(N)Oc2cc(C)n(Cc3cccnc3)c(=O)c2C1c1cccc(OC)c1OC (stereo not given),9.2,n,n,x,n
CC1CCCCN1CC(O)COCCC12CC3CC(CC(C3)C1)C2 (stereo not given),n,n,n,+,n
O=C(NCc1cccc(C(F)(F)F)c1)C1CC(c2c(Cl)cccc2Cl)=NO1 (stereo not given),n,n,n,n,37.4
CC(=O)Nc1nn(C)c2nc(C)cc(C)c12,n,n,n,n,n
COc1ccc(OC)c(-c2csc(N(CC3CCCO3)C(=O)C3CCCCC3)n2)c1 (stereo not given),n,n,n,+,n
N#Cc1ccc(-c2ccc(Cl)cc2)nc1SCC(=O)c1cccc(Cl)c1,n,6.91,n,+,n
CCN(CC)S(=O)(=O)c1ccc(C(=O)Nc2cc3oc4ccccc4c3cc2OC)cc1,n,n,n,+,n
COc1ccc(OC)c(-c2cc(C(=O)N3CCCc4ccccc43)no2)c1,n,n,x,n,n

# Source: PubChem BioAssay (several laboratories)
